These results are taken from ChEMBL document CHEMBL4477203 (J Med Chem, 2016).

pKi: −log10 of the molar value.

The target of assay [1] is T1, Neuropeptide Y receptor type 4 (Homo sapiens, UniProt P50391). Description: Binding affinity to human NPY Y4 receptor expressed in CHO cells co-expressing Gqi5-mtAEQ assessed as time required for complete association by liquid scintillation counting. In kind it is cell-based. The following applies: tested as the 3H-labelled form. A digest of the protocol: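 Adherent CHO-hY4-Gqi5-mtAEQ cells (about 90% confluent) in buffer I with 1% BSA and 0.1 mg/mL bacitracin at 22 °C. Tritiated radioligand was applied at 1.5 nM for 2–180 min. Wells were washed twice with ice-cold buffer I, lysed and counted. kobs was taken from ln[Beq/(Beq-Bt)] versus time. Data are means of 3 experiments in triplicate.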

Assay [2] has as its target T2, Neuropeptide Y receptor type 2 (Homo sapiens, UniProt P49146).
T2 sequence (P49146 whole entry): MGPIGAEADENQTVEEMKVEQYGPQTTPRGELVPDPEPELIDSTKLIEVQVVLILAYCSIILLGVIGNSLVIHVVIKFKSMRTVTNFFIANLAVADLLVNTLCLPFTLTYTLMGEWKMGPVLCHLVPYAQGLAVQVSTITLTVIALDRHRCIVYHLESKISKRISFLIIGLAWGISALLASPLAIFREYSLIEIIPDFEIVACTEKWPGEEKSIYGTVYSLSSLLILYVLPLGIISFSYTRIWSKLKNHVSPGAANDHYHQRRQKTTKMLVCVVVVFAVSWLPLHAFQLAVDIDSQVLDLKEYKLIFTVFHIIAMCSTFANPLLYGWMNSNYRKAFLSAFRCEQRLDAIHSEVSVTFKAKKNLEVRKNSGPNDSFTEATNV
Description: Displacement of [3H]propionyl-pNPY from human NPY Y2 receptor expressed in CHO cells co-expressing Gqi5-mtAEQ after 90 mins by liquid scintillation counting. In kind it is cell-based. The essentials:
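Adherent CHO-hY2R-Gqi5-mtAEQ cells in buffer I with 1% BSA and 0.1 mg/mL bacitracin at 22 °C. […] Incubation was 90 min, followed by two ice-cold washes, lysis and scintillation counting.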
For orientation: In a radioligand displacement assay an active substance lowers the binding of a labelled ligand.

The target in assay [3] is T1, Neuropeptide Y receptor type 4. Description: Intrinsic activity at human NPY Y4 receptor expressed in HEK293 cells co-expressing CRE-Luc gene assessed as inhibition of forskolin stimulated luciferase activity after 4.5 hrs by luminescence assay relative to pancreatic polypeptide. In kind it is functional, cell-based. A digest of the protocol:
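HEK293 cells stably co-transfected with a CRE-controlled firefly luciferase reporter and hY4R, tested in phenol-red-free DMEM, pH 7.4. […] The maximal inhibition by PP was set to 0% activity (α = 1.0). Data are means ± SEM of at least 3 experiments in triplicate.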

T1 sequence (P50391 whole entry): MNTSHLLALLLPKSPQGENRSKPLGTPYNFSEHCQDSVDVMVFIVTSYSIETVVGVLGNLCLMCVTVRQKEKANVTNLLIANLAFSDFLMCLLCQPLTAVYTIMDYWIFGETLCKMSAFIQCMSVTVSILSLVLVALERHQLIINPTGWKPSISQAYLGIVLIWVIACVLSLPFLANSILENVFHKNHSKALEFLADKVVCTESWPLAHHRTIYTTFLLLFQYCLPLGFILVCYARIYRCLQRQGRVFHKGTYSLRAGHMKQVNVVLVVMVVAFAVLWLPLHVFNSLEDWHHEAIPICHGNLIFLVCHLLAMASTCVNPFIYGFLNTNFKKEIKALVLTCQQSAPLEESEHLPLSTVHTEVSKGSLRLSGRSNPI

As a reminder, the pKi is the negative decadic logarithm of the Ki, by convention in mol/L. Higher therefore signals a small Ki. Regarding `CCC(=O)N[C@@H](CCCC[C@H](N)C(=O)N[C@@H](Cc1ccc(O)cc1)C(=O)N[C@@H](CCCNC(=N)N)C(=O)N[C@@H](CC(C)C)C(=O)N[C@@H](CCCNC(=N)N)C(=O)N[C@@H](Cc1ccc(O)cc1)C(N)=O)C(=O)N[C@@H](Cc1ccc(O)cc1)C(=O)N[C@@H](CCCNC(=N)N)C(=O)N[C@@H](CC(C)C)C(=O)N[C@@H](CCCNC(=N)N)C(=O)N[C@@H](Cc1ccc(O)cc1)C(N)=O`, in assay [1], the TIME was found to be 1.67 h. The same molecule showed a pKi in assay [2] of 6.38. In assay [3], the Intrinsic activity was determined as 1.
